High-throughput results as filed in PubChem BioAssay.
Tb MetRS inh: Trypanosoma brucei MetRS inhibition; AID 624268; purified T. brucei MetRS, ATP depletion, Kinase-Glo luminescence; inhibition, % at 11.9 µM; 0.4% of 360,000 active;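 active = inhibition above a per-plate cutoff of the control wells' mean inhibition plus 3 SD, cut at about 5.5% in these data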;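 also: 0% = DMSO wells median and 100% = median of wells with control inhibitor compound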
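Test system – parasite MetRS enzyme · Reagent – substrates ATP, L-methionine and bulk Escherichia coli tRNA · Doses – 11.9 µM compound single dose, 0.9% DMSO · Times – 15 min enzyme-compound preincubation, 2 h reaction, 10 min detection, 25 °C · Signal – Kinase-Glo luminescence, ATP depletion format · Controls – DMSO-only wells as low control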
HTR2A ag: mouse HTR2A agonism via beta-arrestin recruitment | P35363 | CHO-K1 mHTR2A beta-arrestin complementation, luminescence; percent of 30 µM serotonin response | activation, % at 7.6 µM | 0.66% of 360,000 active | AID 624169;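 active = activation above a run cutoff, the mean activation of all tested compounds plus 3 SD, cut at about 14% in these data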;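 also: 0% = plate median of compound wells and 100% = 30 µM serotonin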
bovine MsrA act: activates bovine MsrA enzyme; purified bovine MsrA, absorbance read-out; activation, % at 10.6 µM; 0.3% of 360,000 active; in the data active = activation above about 7.5%;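 also: 0% = vehicle and 100% = reference activator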
AHR act: activates the human aryl hydrocarbon receptor | 2.5% of 320,000 active | AHR-responsive luciferase reporter cells, luminescence | activation, % at 5 µM | P35869; in the data active = activation above about 47%;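 also: 0% = vehicle wells and 100% = reference agonist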
Target sequence (P35869 whole entry, looked up): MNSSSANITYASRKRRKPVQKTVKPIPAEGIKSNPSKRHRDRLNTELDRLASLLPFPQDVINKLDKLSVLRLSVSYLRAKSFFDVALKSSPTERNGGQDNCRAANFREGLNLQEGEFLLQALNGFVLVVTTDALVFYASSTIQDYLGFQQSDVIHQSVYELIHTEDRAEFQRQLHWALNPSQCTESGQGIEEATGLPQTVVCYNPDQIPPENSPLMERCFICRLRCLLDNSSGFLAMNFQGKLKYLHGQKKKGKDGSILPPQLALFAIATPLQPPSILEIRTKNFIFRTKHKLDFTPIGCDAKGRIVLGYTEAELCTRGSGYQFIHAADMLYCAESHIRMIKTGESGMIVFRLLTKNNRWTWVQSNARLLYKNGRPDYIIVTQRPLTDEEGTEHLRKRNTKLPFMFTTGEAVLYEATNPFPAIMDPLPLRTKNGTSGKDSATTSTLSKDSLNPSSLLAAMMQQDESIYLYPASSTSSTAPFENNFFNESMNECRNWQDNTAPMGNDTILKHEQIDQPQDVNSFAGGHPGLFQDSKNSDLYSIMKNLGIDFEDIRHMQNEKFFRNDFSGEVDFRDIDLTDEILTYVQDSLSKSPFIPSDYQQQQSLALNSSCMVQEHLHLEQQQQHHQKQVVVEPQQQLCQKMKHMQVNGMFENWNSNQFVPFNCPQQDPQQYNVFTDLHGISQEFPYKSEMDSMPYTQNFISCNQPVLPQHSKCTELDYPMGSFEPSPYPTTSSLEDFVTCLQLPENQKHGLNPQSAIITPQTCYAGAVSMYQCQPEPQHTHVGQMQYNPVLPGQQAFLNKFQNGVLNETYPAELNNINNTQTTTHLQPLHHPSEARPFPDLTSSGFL
AI-2 QS mod: modulates the Vibrio harveyi AI-2 quorum sensing system; 0.4% of 300,000 active; activity change, % at 7.5 µM; Vibrio harveyi JMH597 AI-2 luminescence/OD600 ratio, 9 h; stronger effect = lower value; strain lacks LuxN and CqsS sensors; 0 = neutral-control median; in the data active = activity change below about -75%, passing the limit was not always enough; inconclusive = no clear call, values can overlap the other calls;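 also: luminescence divided by OD600 gain over 9 h not by final OD600 alone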
MsrA inhibitor: bovine MsrA inhibition. purified bovine MsrA, absorbance read-out. inhibition, % at 15.5 µM. AID 651718. 0.75% of 360,000 active; in the data active = inhibition above about 4.5%;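 also: 0% = vehicle wells with enzyme and 100% = reference inhibitor wells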
Starred values were filed as active, the others as inactive; u = inconclusive; x = not tested or not shown. An excerpt weighted towards active compounds, which were near 4.4% of everything screened.

SMILES	Tb MetRS inh	HTR2A ag	bovine MsrA act	AHR act	AI-2 QS mod	MsrA inhibitor
C(=N/n1c2ccccc2c2ccccc21)/c1ccco1	-1	3	-2	51*	5	1
Cc1n[nH]c(=S)n1/N=C/c1ccc(-c2ccccc2[N+](=O)[O-])o1	-2	1	-4	60*	-5	3
Cc1ccc(C(=O)NC(=S)NNC(=O)c2ccc([N+](=O)[O-])cc2)cc1	0	0	-12	0	-86*	1
Cc1nn(-c2ccccc2)c(C)c1/C=N/NC(=O)c1cc(-c2cccc3ccccc23)n[nH]1	0	-10	-2	29	20	2
COc1ccc(NC(=S)N2CCc3ccccc32)cc1OC	0	10	-4	53*	-1	-1
CN1CCN(/N=C/c2nc(-c3ccc(Cl)cc3)n3ccccc23)CC1	0	1	-5	48*	-7	3
COc1ccc(N2CCOCC2)c(NC(=O)c2cccnc2)c1	0	0	-6	0	6	3
CCCC(=O)Nc1nnc(-c2ccc(Cl)s2)o1	0	27*	0	-2	14	-1
O=C(NCc1cccnc1)c1ccc(-c2cc(Cl)ccc2Cl)o1	0	-5	-4	76*	0	-1
CCSc1ccccc1-c1nc(-c2ccncc2)no1	0	14	-1	65*	-10	0
c1ccc(-c2nc(-c3cccnc3)cs2)cc1	0	-8	-2	x	20	0
C=CCNc1ccc2c(c1)OC[C@H](CC(C)C)NS2(=O)=O	x	x	x	x	x	0
O=C(Nc1cc2c(oc1=O)CCCC2=O)c1ccccc1	-1	-3	-4	62*	16	1
CCn1nc(C)c(/C=N\NC(=O)c2cccc(OC)c2)c1C	0	0	-4	49*	21	0
OCC[C@H]1C[C@H](O)[C@@H](O)[C@@]2(CCCc3ccccc3O2)O1	0	-1	-2	2	x	0
COc1cccc(CNC(=O)[C@H](C)NC(=O)C2CCN(S(=O)(=O)c3ccccc3)CC2)c1	1	-1	-2	2	21	1
Cc1nn(-c2ccccc2)c(C)c1/C=N/NC(=O)c1cc(-c2ccccc2)n[nH]1	-1	-3	-3	48*	9	-1
COC(=O)N1C2CCCCC2=NN(c2ccccc2)N1C(=O)OC (stereo not drawn)	-2	-4	-14	x	x	0
COc1ccc(NC(=O)c2cnc3sccn3c2=O)cc1	-1	1	-9	42	4	3
O=C(CNc1cc(S(=O)(=O)N2CCOCC2)ccc1NCC1CCCO1)Nc1ccc(F)c(F)c1 (stereo not drawn)	8.5*	4	0	-6	0	1
CCn1c(NC(=O)/C=C/c2ccc(F)cc2)nc2ccccc21	0	-9	-2	6	13	4
COc1cc(S(=O)(=O)Nc2ccc3nc(C)sc3c2)ccc1NC(C)=O	0	-3	-3	-6	x	1
O=Nc1ccc(Cl)cn1	x	x	x	x	x	0
CC(=O)N1CCc2c(sc(NC(=O)c3ccc([N+](=O)[O-])o3)c2C#N)C1	-1	5	-16	x	5	4
Cc1cccc(C)c1NC(=O)CN1C(=O)C2CC=CCC2C1=O (stereo not drawn)	0	-2	-3	0	x	0
SMILES	Tb MetRS inh	HTR2A ag	bovine MsrA act	AHR act	AI-2 QS mod	MsrA inhibitor
O=C(NCc1nnc(SCC(=O)N2CCCC2)o1)c1ccccc1	0	7	2	3	-8	-1
C[C@H]1CN([C@@H](C)CO)C(=O)CCCn2nncc2CO[C@@H]1CN(C)C(=O)Nc1ccccc1F	x	x	x	x	x	-1
O=C1CN(C(=O)/C=C/c2ccc(Cl)cc2Cl)CCN1	1	7	-4	15	29	-1
Cc1cc(C)c(NC(=O)Nc2ccc3c(c2)OCO3)c(C)c1	-1	7	-8	51*	6	-1
C#CCNC(=O)C[C@H]1C[C@@]2(C(=O)OC)C(=C[C@H](COCc3ccccc3)O[C@@H]2C)N(CCC2=CCCCC2)C1=O	x	x	x	x	x	0
Cc1cccc(-c2nc(Nc3cccc(O)c3)c3ccccc3n2)c1	-1	5	-2	68*	20	4
CCNC(=O)c1ccccc1-c1nc(-c2ccccc2OC)no1	-1	-3	-5	34	1	-2
Cc1noc(C)c1S(=O)(=O)Nc1ccc2c(c1)C(=O)N([C@H](C)CO)C[C@@H](C)[C@@H](CN(C)Cc1ccc3c(c1)OCO3)O2	-1	-1	-1	0	x	0
O=C(CN1C(=O)N/C(=C\c2ccccc2OCc2ccc(C(=O)O)cc2)C1=O)Nc1ccccc1F	0	4	-6	1	16	4.6*
O=C(NN=Cc1cccc2ccccc12)C1CC1	0	-5	-2	x	x	1
COC(=O)/C(=C\c1ccc2c(c1)c1ccccc1n2C)NC(=O)c1ccccc1	0	1	-3	76*	13	4
Cn1c(=O)c(-c2ccccc2)nc2ccccc21	0	1	-1	55*	17	4
CCOc1ccc(N2CC(C(=O)Nc3cc(C)on3)CC2=O)cc1 (stereo not drawn)	-1	4	-8	76*	21	-1
O=C(C1=C[C@H](c2csc3ccccc23)C[C@H](OCCCCO)O1)N1CCN(Cc2ccc3c(c2)OCO3)CC1	0	1	1	2	1	0
O=C1NC[C@@H](CCCCN2C[C@H](Cc3ccc(O)cc3)N(CC3CCCCC3)C(=O)C2=O)N(Cc2ccccc2)C1=O	0	2	0	x	x	0
O=c1c2[nH]c3ccccc3c2ncn1CCC1=CCCCC1	0	-2	-1	23	16	2
Clc1ccc(C2=CC(c3ccco3)n3ncnc3N2)cc1 (stereo not drawn)	0	1	-3	71*	8	0
O=C(/C=C/c1ccccc1)CCN1CCCCC1	-1	-6	-1	x	x	0
Cc1ccc(C2=CC(c3cccs3)n3nnnc3N2)cc1 (stereo not drawn)	0	-3	-1	42	17	1
CN1C(C)(C)CC(=NO)CC1(C)C	0	6	-7	x	x	-1
CCN(CC)/C(=N\S(=O)(=O)c1ccc(F)cc1)c1ccccc1	-1	-7	-6	1	3	0
COc1cccc(/C=N/NC(=O)c2ccc(COc3ccc(Cl)cc3Cl)o2)c1	1	-3	-1	53*	13	1
CC(C)C(=O)N1CCCC1(C)C(=O)NCc1ccccn1 (stereo not drawn)	0	-1	-4	x	x	0
COc1ccccc1NC(=O)c1ccc2nsnc2c1	0	-8	-3	56*	24	0
COc1ccc(-c2cc(=O)c3cc(OC)c(OC)cc3[nH]2)cc1	0	-1	-5	62*	21	2
Oc1ccc(C2C(c3ccccc3)=NN=C(c3ccc(Cl)cc3)N2O)c(O)c1 (stereo not drawn)	0	-2	0	48*	12	1
